Experimental data published in article PMC9674260 (Proceedings of the National Academy of Sciences of the …, 2022).
Where two headings read alike, the source gives them in different places.

Assays:
[1] = test system: AT2 cells in alveolospheres; type: cell-based, mouse; conditions: LGK974 alone, 2 wk
LRP6 E1 = biological target: T1, LRP6 E1 (Homo sapiens, UniProt O75581); assay: SPR binding to immobilized LRP6 E1 domain
T1 sequence (O75581 20-326): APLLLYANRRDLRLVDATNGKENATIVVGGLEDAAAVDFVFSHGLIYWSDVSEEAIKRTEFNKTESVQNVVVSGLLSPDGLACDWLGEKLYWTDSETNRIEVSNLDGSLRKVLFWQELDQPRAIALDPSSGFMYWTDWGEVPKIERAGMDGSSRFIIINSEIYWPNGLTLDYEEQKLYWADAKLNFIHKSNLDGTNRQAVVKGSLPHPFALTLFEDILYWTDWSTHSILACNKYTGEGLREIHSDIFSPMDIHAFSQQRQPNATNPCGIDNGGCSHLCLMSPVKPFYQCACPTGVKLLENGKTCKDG

LRP6 E1-E2 = assay: SPR binding to immobilized LRP6 E1-E2; design: species or system human
[2] = biological target: LRP6 E3-E4 domains (human); assay: SPR
[3] = biological target: LRP6 E1-E2 domains (human); assay: SPR
MC3T3-E1 cells = assay: Osteogenic differentiation of MC3T3-E1 cells; type: cell-based, murine; conditions: MC3T3-E1 in om+ medium, 21 d; 5 µM Lr-EET-3.5, 1 µg SOST, 1 µM FabYW210 and FabYW211; four independent assays
Procedure, shortened: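 MC3T3-E1 cells were grown in differentiation medium (50 µg/mL ascorbate-2-phosphate, 10 mM β-glycerophosphate) or in control medium without these factors, plus LRP6-binding reagents (Fabs 1 µM, test compound 5 µM). Mineralized nodules were stained with alizarin red S at 21 d, and nodule area above the control-medium background was quantified. Bglap mRNA was measured by qRT-PCR after 1 wk. Values are means of four independent assays, with SD and one-way ANOVA.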

LRP6 E2 = conditions: read-out: KD, binding to E2 alone; previously reported; cited from earlier work
LRP6 E3-E4 = assay: SPR binding to immobilized LRP6 E3-E4; design: species or system human
[4] = test system: Wnt1/sFRP-1 binding to LRP6-E1-E2; assay: SPR competition with Wnt1/sFRP-1 for LRP6-E1-E2; design: species or system human; conditions: surface coated with LRP6-E1-E2 and saturated with competitor
Procedure, shortened: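 The SPR surface was coated with LRP6-E1-E2, then saturated with competitor or given buffer only. Wnt1/sFRP-1 (purified recombinant complex), competitor, or a mixture of the two was injected immediately afterward. Wnt1/sFRP-1 binding signal with or without competitor was inspected manually.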

[5] = biological target: T2, full-length extracellular domain of LRP6 (E1-E4) (human, UniProt O75581 20-1370); assay: SPR
T2 sequence: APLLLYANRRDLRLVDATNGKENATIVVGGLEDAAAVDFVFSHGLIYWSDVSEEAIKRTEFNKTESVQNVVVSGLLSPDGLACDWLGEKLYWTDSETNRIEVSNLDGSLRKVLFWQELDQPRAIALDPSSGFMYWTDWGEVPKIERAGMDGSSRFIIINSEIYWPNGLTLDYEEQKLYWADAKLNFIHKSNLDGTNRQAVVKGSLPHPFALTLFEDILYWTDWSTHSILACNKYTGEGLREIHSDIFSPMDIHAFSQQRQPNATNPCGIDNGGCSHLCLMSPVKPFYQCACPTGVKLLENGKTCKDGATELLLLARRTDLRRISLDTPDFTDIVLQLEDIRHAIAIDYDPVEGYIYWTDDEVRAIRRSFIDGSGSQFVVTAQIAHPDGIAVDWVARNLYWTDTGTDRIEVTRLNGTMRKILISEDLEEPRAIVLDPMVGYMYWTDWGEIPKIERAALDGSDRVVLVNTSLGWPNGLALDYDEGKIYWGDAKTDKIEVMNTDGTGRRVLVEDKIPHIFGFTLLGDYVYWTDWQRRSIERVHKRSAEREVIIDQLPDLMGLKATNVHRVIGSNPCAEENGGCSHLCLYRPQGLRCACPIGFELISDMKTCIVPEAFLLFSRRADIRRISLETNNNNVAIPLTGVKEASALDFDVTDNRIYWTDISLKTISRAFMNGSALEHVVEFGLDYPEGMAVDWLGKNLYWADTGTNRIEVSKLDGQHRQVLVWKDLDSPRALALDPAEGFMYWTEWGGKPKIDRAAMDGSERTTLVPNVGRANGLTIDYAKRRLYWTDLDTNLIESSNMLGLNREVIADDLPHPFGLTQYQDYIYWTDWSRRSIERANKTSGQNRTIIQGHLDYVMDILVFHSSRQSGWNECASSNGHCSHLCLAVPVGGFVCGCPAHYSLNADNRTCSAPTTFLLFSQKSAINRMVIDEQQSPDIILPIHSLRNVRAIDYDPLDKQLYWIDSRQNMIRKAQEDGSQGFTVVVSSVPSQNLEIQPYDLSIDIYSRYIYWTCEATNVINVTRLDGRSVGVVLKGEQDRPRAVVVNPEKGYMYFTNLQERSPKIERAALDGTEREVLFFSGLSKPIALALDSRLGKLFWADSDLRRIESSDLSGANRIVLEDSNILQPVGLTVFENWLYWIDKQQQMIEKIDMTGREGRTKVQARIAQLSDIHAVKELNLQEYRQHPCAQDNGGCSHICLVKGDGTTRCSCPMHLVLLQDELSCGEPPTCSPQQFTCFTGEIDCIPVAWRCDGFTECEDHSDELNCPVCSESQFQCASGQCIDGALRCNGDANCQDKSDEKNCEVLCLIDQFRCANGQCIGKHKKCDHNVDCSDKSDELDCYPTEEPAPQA

[6] = biological target: LRP6 E1-E2 domains (human); assay: SPR; remark: listed apart in the source

Cc1cc(-c2ncc(CC(=O)Nc3ccc(-c4cnccn4)cn3)cc2C)ccn1 [LGK974]
AT2 proliferation and formation of alveolospheres [1]: abrogated AT2 proliferation and the formation of alveolospheres

DKK1: natural Wnt inhibitor Dickkopf-1
KD, E1 alone (LRP6 E1; SPR, no competitor, two state model): no detectable binding | KD, E1-E2 in the presence of Lr-EET-3.5 (LRP6 E1-E2; surface saturated with 500 nM Lr-EET-3.5 and 500 nM CKP in every dilution): ablated the binding

Dickkopf-1 (DKK1) (from UniProt O94907 32-266) (natural protein)
Kd [2]: 43 nM | Kd [3]: 135 nM

SOST: natural Wnt inhibitor sclerostin
inhibition of matrix mineralization (alizarin red-S staining) (MC3T3-E1 cells): comparable | Kd (LRP6 E2): 1300 nM | KD, E3-E4 (LRP6 E3-E4; two state model): no interaction detected | effect on binding of WNT1/sFRP-1 to LRP6 [4]: antagonistic effect | binding to E1 alone on addition of Lr-EET-3.5 (LRP6 E1; SPR competition, 500 nM Lr-EET-3.5): completely blocked

sclerostin (SOST) (from UniProt Q9BQB4 24-213) (natural protein)
KD in the presence of Lr-EET-3.5 [3]: 47 nM | Kd [3]: 3.3 nM

B1: WNT1/secreted frizzled related protein 1 (sFRP-1) complex (complex)
chain 1: ANSSGRWWGIVNVASSTNLLTDSKSLQLVLEPSLQLLSRKQRRLIRQNPGILHSVSGGLQSAVRECKWQFRNRRWNCPTAPGPHLFGKIVNRGCRETAFIFAITSAGVTHSVARSCSEGSIESCTCDYRRRGPGGPDWHWGGCSDNIDFGRLFGREFVDSGEKGRDLRFLMNLHNNEAGRTTVFSEMRQECKCHGMSGSCTVRTCWMRLPTLRAVGDVLRDRFDGASRVLYGNRGSNRASRAELLRLEPEDPAHKPPSPHDLVYFEKSPNFCTYSGRLGTAGTAGRACNSSSPALDGCELLCCGRGHRTRTQRVTERCNCTFHWCCHVSCRNCTHTRVLHECL
chain 2: SEYDYVSFQSDIGPYQSGRFYTKPPQCVDIPADLRLCHNVGYKKMVLPNLLEHETMAEVKQQASSWVPLLNKNCHAGTQVFLCSLFAPVCLDRPIYPCRWLCEAVRDSCEPVMQFFGFYWPEMLKCDKFPEGDVCIAMTPPNATEASKPQGTTVCPPCDNELKSEAIIEHLCASEFALRMKIKEVKKENGDKKIVPKKKKPLKLGPIKKKDLKKLVLYLKNGADCPCHQLDNLSHHFLIMGRKVKSQYLLTAIHKWDKKNKEFKNFMKKMKNHECPTFQSVFK
Kd [5]: 6 nM | interaction with E3-E4 (LRP6 E3-E4; Wnt1/sFRP-1 as analyte): no interaction detected | Kd [6]: 3.4 nM | Kd (LRP6 E1-E2; read-out: KD, E1-E2, Wnt1/sFRP-1 as analyte, 1:1 binding model): 3.4 nM

B2: sclerostin (SOST) (natural protein)
chain: QGWQAFKNDATEIIPELGEYPEPPPELENNKTMNRAENGGRPPHHPFETKDVSEYSCRELHFTRYVTDGPCRSAKPVTELVCSGQCGPARLLPNAIGRGKWWRPSGPDFRCIPDRYRAQRVQLLCPGGEAPRARKVRLVASCKCKRLTRFHNQSELKDFGTEAARPQKGRKPRPRARSAKANQAELENAY
KD in the presence of Lr-EET-3.5 [5]: 41 nM | Kd [5]: 3.8 nM
